Data from ChEMBL document CHEMBL1821590, “Novel dihydropyrimidines and its pyrazole derivatives: synthesis and pharmacological screening” (Eur J Med Chem, 2011).
Values after ≈ are worked out from the molar mass of the structure shown.

Assays:
Type in all cases: functional
[1] = Antioxidant activity assessed as nitric oxide radical scavenging activity after 150 mins
In short: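 10 mM sodium nitroprusside (4 mL), PBS pH 7.4 (1 mL) and sample or ascorbic acid in DMSO (1 mL, 12.5–100 µg/mL), incubated 150 min at 25 °C. Nitrite detected with sulphanilic acid (5 min) then naphthylethylenediamine (30 min, diffused light). Read at […]. Triplicate. % inhibition = [1 − (Vt/Vc)] × 100. IC50 derived from it.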

[2] = Antioxidant activity assessed as hydrogen peroxide scavenging activity after 10 mins
In short: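 H2O2 (20 mM) in PBS pH 7.4. 1 mL of sample or ascorbic acid in methanol (12.5–100 µg/mL) added to 2 mL H2O2 solution. A230 read after 10 min. % inhibition = [1 − (Vt/Vc)] × 100. Triplicate, averaged. IC50 derived from % inhibition across concentrations.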

[3] = Antioxidant activity assessed as inhibition of lipid peroxidation using egg lecithin liposomes incubated for 1 hr
In short: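 Egg lecithin (3 mg/mL, phosphate buffer pH 7.4) sonicated 10 min to form liposomes. Sample or ascorbic acid (12.5–100 µg/mL) added. Peroxidation induced with FeCl3 and L-ascorbic acid, 1 h at 37 °C. Stopped with HCl/TCA/TBA/BHA, boiled 15 min, centrifuged, supernatant read at 532 nm. Triplicate. % inhibition vs control. IC50 derived.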

[4] = Antioxidant activity assessed as potassium ferricyanide ion reducing power after 20 mins
In short: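 Oyaizu method. Samples or ascorbic acid in DMF (12.5–100 µg/mL) mixed with 0.2 M phosphate buffer pH 6.6 and 1% potassium ferricyanide, 20 min at 50 °C. 10% TCA added, centrifuged. Supernatant mixed with water and 0.1% FeCl3, read at 700 nm. % = [(Vt/Vc) − 1] × 100. IC50 derived.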

[5] = Antiinflammatory activity assessed as inhibition of albumin denaturation at 100 ug/ml by UV-visible spectrophotometry
In short: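 Compounds dissolved in minimal DMF, diluted in PBS pH 7.4 (final DMF <2.5%). 1 mL test solution (100 µg/mL) plus 1 mL 1% albumin in PBS, 15 min at 27 ± 1 °C, then heated 10 min at 60 ± 1 °C. After cooling, turbidity read at 660 nm. % inhibition = [(Vt/Vc) − 1] × 100 against a no-drug control. Triplicate, averaged. Diclofenac standard.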

[6] = tested on: Metaphire posthuma; assay: Anthelmintic activity against Pheretima posthuma assessed as time taken for complete parasite paralysis at 0.1% w/v
In short: (§1)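 Earthworms (Pheretima posthuma) exposed to test solutions at 0.1, 0.2 and 0.5% w/v; time in minutes to complete paralysis (worms motionless) recorded. Albendazole as standard. Mean of three determinations ± S.D.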

[7] = tested on: Metaphire posthuma; assay: Anthelmintic activity against Pheretima posthuma assessed as time taken for complete parasite paralysis at 0.2% w/v; in short: as §1
[8] = tested on: Metaphire posthuma; assay: Anthelmintic activity against Pheretima posthuma assessed as time taken for complete parasite paralysis at 0.5% w/v; in short: as §1
[9] = tested on: Metaphire posthuma; assay: Anthelmintic activity against Pheretima posthuma assessed as time taken for parasite death at 0.1% w/v
In short: (§2)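 Earthworms (Pheretima posthuma, spelled Perituma posthuma in text) exposed to test compounds at 0.1, 0.2 and 0.5% w/v. Albendazole served as standard, with an untreated control. Paralysis was recorded as the time until worms became motionless, then time to death was recorded, in minutes. Each value is the mean of three determinations with S.D.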

[10] = tested on: Metaphire posthuma; assay: Anthelmintic activity against Pheretima posthuma assessed as time taken for parasite death at 0.2% w/v; in short: as §2
[11] = tested on: Metaphire posthuma; assay: Anthelmintic activity against Pheretima posthuma assessed as time taken for parasite death at 0.5% w/v; in short: as §2
[12] = tested on: Escherichia coli; assay: Antimicrobial activity against Escherichia coli at 25 ug/ml by agar plate diffusion technique; conditions: read-out: IZ
In short: (§3)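 Agar plate diffusion against E. coli, P. aeruginosa, S. aureus and B. subtilis, with compounds at 25, 50 and 100 µg/mL. Streptomycin as standard.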

[13] = tested on: Escherichia coli; assay: Antimicrobial activity against Escherichia coli at 50 ug/ml by agar plate diffusion technique; conditions: read-out: IZ; in short: as §3
[14] = tested on: Escherichia coli; assay: Antimicrobial activity against Escherichia coli at 100 ug/ml by agar plate diffusion technique; conditions: read-out: IZ; in short: as §3
[15] = tested on: Pseudomonas aeruginosa; assay: Antimicrobial activity against Pseudomonas aeruginosa at 25 ug/ml by agar plate diffusion technique; conditions: read-out: IZ; in short: as §3
[16] = tested on: Pseudomonas aeruginosa; assay: Antimicrobial activity against Pseudomonas aeruginosa at 50 ug/ml by agar plate diffusion technique; conditions: read-out: IZ; in short: as §3
[17] = tested on: Pseudomonas aeruginosa; assay: Antimicrobial activity against Pseudomonas aeruginosa at 100 ug/ml by agar plate diffusion technique; conditions: read-out: IZ; in short: as §3
[18] = tested on: Bacillus subtilis; assay: Antimicrobial activity against Bacillus subtilis at 25 ug/ml by agar plate diffusion technique; conditions: read-out: IZ; in short: as §3
[19] = tested on: Bacillus subtilis; assay: Antimicrobial activity against Bacillus subtilis at 50 ug/ml by agar plate diffusion technique; conditions: read-out: IZ; in short: as §3
[20] = tested on: Bacillus subtilis; assay: Antimicrobial activity against Bacillus subtilis at 100 ug/ml by agar plate diffusion technique; conditions: read-out: IZ; in short: as §3
[21] = tested on: Staphylococcus aureus; assay: Antimicrobial activity against Staphylococcus aureus at 25 ug/ml by agar plate diffusion technique; conditions: read-out: IZ; in short: as §3
[22] = tested on: Staphylococcus aureus; assay: Antimicrobial activity against Staphylococcus aureus at 50 ug/ml by agar plate diffusion technique; conditions: read-out: IZ; in short: as §3
[23] = tested on: Staphylococcus aureus; assay: Antimicrobial activity against Staphylococcus aureus at 100 ug/ml by agar plate diffusion technique; conditions: read-out: IZ; in short: as §3
[24] = tested on: Candida albicans; assay: Antimicrobial activity against Candida albicans at 25 ug/ml by paper disc method; conditions: read-out: IZ
In short: (§4)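 Paper disc method against A. niger and C. albicans, with compounds at 25, 50 and 100 µg/mL. Amphotericin-B as standard.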

[25] = tested on: Candida albicans; assay: Antimicrobial activity against Candida albicans at 50 ug/ml by paper disc method; conditions: read-out: IZ; in short: as §4
[26] = tested on: Candida albicans; assay: Antimicrobial activity against Candida albicans at 100 ug/ml by paper disc method; conditions: read-out: IZ; in short: as §4
[27] = tested on: Aspergillus niger; assay: Antimicrobial activity against Aspergillus niger at 25 ug/ml by paper disc method; conditions: read-out: IZ; in short: as §4
[28] = tested on: Aspergillus niger; assay: Antimicrobial activity against Aspergillus niger at 50 ug/ml by paper disc method; conditions: read-out: IZ; in short: as §4
[29] = tested on: Aspergillus niger; assay: Antimicrobial activity against Aspergillus niger at 100 ug/ml by paper disc method; conditions: read-out: IZ; in short: as §4

SMILES | IC50 [1] | IC50 [2] | IC50 [3] | IC50 [4] | inhibition [5] | Time [6] | Time [7] | Time [8] | Time [9] | Time [10] | Time [11] | zone of inhibition at 25 µg/mL [12] | zone of inhibition at 50 µg/mL [13] | zone of inhibition at 100 µg/mL [14] | zone of inhibition at 25 µg/mL [15] | zone of inhibition at 50 µg/mL [16] | zone of inhibition at 100 µg/mL [17] | zone of inhibition at 25 µg/mL [18] | zone of inhibition at 50 µg/mL [19] | zone of inhibition at 100 µg/mL [20] | also measured
CCOC(=O)c1cnn(-c2nc(-c3ccco3)c(C#N)c(=O)n2C)c1N | 108 µg/mL (≈ 305 µM) | 104 µg/mL (≈ 294 µM) | 116 µg/mL (≈ 327 µM) | 91 µg/mL (≈ 257 µM) | 42.2% | 47.26 min | 42.22 min | 45.98 min | 58.76 min | 55.23 min | 54.82 min | 13 mm | 14.2 mm | 18 mm | 9.19 mm | 12.1 mm | 19.9 mm | 12.9 mm | 14.1 mm | 18.3 mm | zone of inhibition at 25 µg/mL [21]: 10.9 mm; zone of inhibition at 50 µg/mL [22]: 14.1 mm; zone of inhibition at 100 µg/mL [23]: 17.7 mm; zone of inhibition at 25 µg/mL [24]: 10.9 mm; zone of inhibition at 50 µg/mL [25]: 12.3 mm; zone of inhibition at 100 µg/mL [26]: 18 mm; zone of inhibition at 25 µg/mL [27]: 10.1 mm; zone of inhibition at 50 µg/mL [28]: 13.1 mm; zone of inhibition at 100 µg/mL [29]: 20.4 mm
CCOC(=O)c1cnn(-c2nc(-c3ccc(OC)cc3)c(C#N)c(=O)n2C)c1N | 79 µg/mL (≈ 200 µM) | 74 µg/mL (≈ 188 µM) | 68 µg/mL (≈ 172 µM) | 59 µg/mL (≈ 150 µM) | 13.6% | 52.09 min | 49.46 min | 45.02 min | 67.41 min | 63.37 min | 57.93 min | 10.5 mm | 14.7 mm | 17.4 mm | 8.21 mm | 10.2 mm | 16.1 mm | 10.2 mm | 14 mm | 18.1 mm | zone of inhibition at 25 µg/mL [21]: 10.1 mm; zone of inhibition at 50 µg/mL [22]: 15.1 mm; zone of inhibition at 100 µg/mL [23]: 18.6 mm; zone of inhibition at 25 µg/mL [24]: 9.62 mm; zone of inhibition at 50 µg/mL [25]: 12.6 mm; zone of inhibition at 100 µg/mL [26]: 19.8 mm; zone of inhibition at 25 µg/mL [27]: 11.6 mm; zone of inhibition at 50 µg/mL [28]: 13 mm; zone of inhibition at 100 µg/mL [29]: 20.7 mm
CCOC(=O)c1cnn(-c2nc(-c3ccc(N(C)C)cc3)c(C#N)c(=O)n2C)c1N | 115 µg/mL (≈ 282 µM) | 119 µg/mL (≈ 292 µM) | 111 µg/mL (≈ 272 µM) | 98 µg/mL (≈ 241 µM) | 20.4% | 41.45 min | 46.58 min | 42.87 min | 49.79 min | 57.55 min | 58.72 min | 11.1 mm | 10.2 mm | 14 mm | 8.29 mm | 11.9 mm | 16.7 mm | 11.2 mm | 14.8 mm | 20.9 mm | zone of inhibition at 25 µg/mL [21]: 10.1 mm; zone of inhibition at 50 µg/mL [22]: 13.5 mm; zone of inhibition at 100 µg/mL [23]: 16.5 mm; zone of inhibition at 25 µg/mL [24]: 10.4 mm; zone of inhibition at 50 µg/mL [25]: 13.7 mm; zone of inhibition at 100 µg/mL [26]: 17.7 mm; zone of inhibition at 25 µg/mL [27]: 10.2 mm; zone of inhibition at 50 µg/mL [28]: 12.2 mm; zone of inhibition at 100 µg/mL [29]: 18.3 mm
